HIF activator = HIF pathway transcriptional activators, primary screen, cell-based, U2OS HRE-luciferase, luminescence. U2OS HRE-luciferase reporter; normalized: DMSO 0%, desferrioxamine 100%. activation, % at 7.5 µM (by protocol). 300,000 compounds, 0.32% hits. AID 1910, 2009;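 active means mean activation of at least 10% of the iron chelator positive control signal, with at least half of replicates also reaching 10%; inconclusive means mean and replicate majority disagree about reaching 10%; inactive means mean and most replicates under 10%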
T cruzi repl = inhibitors of intracellular T. cruzi growth, primary screen, luminescence, NIH3T3 host cells. T. cruzi beta-gal in NIH3T3, 90 h. inhibition, % (no concentration beside the values). 300,000 compounds, 1.4% hits. AID 1885, 2009;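 active means mean inhibition across valid replicates above about 55%, limit read from the data; inconclusive means mean below that limit but half or more replicates reach it; inactive means mean below it, under half of replicates reach it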;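 further: signal also drops with host cell toxicity which is not excluded here; 0% = plate median of DMSO wells and 100% = zero luminescence signal; higher percent means less beta-gal luminescence so fewer parasites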
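System: Mouse NIH/3T3 fibroblasts infected with β-gal-expressing T. cruzi Tulahuen C4 | Quantity: NIH/3T3 cells, 5,000 per well | Reagent: 5000 reporter trypomastigotes per well | Dosing: Compound pinned at 50 nL/well, DMSO | Schedule: 3 h host attachment, then at least 90 h co-culture | Detection: GalScreen luminescence, 60 min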
CR mimetic SO = reduction of superoxide in aged yeast, primary screen, HTS. 330,000 compounds, 0.18% hits. AID 2690, 2010. S. cerevisiae aged cells, superoxide DHE fluorescence; hits give low values. superoxide response (% of plate mean), % at 10 µM;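 active means superoxide response under a set limit, about three screen SD below normal, cut at about 65% in these data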;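 further: yeast aged for seven days with compound at 30 °C before DHE staining; 100% = average MFI of all compound-treated wells on the plate with controls excluded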
NRP1-CendR mod = modulators of CendR peptide binding to NRP-1, primary screen, biochemical, fluorescence polarization, uHTS. Neuropilin-1 (Homo sapiens), O14786. FAM-RPARPAR peptide binding to NRP-1. inhibition, % at 25 µM. 360,000 compounds, 0.85% hits;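 active means inhibition or corrected inhibition above about 18%, plus a signal ratio from 0.5 to 1.5, limit read from the data, passing the limit was not always enough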
Target sequence (O14786 whole entry, looked up): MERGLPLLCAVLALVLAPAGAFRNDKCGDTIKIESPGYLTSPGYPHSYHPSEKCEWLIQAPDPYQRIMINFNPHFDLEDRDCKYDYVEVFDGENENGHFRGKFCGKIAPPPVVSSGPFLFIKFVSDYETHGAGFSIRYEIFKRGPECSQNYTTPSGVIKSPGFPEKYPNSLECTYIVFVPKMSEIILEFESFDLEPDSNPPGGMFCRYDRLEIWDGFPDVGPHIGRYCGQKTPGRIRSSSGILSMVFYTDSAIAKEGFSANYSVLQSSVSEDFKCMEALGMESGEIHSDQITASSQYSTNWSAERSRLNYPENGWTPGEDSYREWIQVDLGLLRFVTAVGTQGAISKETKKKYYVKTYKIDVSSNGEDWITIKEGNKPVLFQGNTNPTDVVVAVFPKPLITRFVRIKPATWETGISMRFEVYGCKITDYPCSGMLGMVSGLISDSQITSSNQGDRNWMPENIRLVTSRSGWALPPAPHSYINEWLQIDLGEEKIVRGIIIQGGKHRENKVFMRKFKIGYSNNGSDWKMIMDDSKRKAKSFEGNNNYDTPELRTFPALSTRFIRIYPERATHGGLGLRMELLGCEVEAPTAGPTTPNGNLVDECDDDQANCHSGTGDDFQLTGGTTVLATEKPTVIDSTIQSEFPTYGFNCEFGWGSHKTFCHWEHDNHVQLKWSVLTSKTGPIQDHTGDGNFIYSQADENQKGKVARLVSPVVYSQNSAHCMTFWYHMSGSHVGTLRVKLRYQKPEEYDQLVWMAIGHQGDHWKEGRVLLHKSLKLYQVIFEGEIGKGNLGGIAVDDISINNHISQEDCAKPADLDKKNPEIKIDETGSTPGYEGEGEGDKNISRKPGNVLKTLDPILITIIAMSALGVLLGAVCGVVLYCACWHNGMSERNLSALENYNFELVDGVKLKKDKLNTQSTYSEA
AI-2 QS modul = Vibrio harveyi AI-2 quorum sensing modulators, primary screen, JMH597 strain, luminescence/OD600 ratio; Vibrio harveyi JMH597 AI-2 luminescence/OD600 ratio, 9 h; hits give low values; strain lacks LuxN and CqsS sensors; 0 = neutral-control median; activity change, % at 7.5 µM; 300,000 compounds, 0.4% hits; AID 2094, 2009; in the data active means activity change below about -75%, passing the limit was not always enough; inconclusive means no clear call, values can overlap the other calls;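 further: luminescence divided by OD600 gain over 9 h not by final OD600 alone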
V-ATPase pH = regulators of yeast V-ATPase proton pumping, primary screen, pHLuorin cytosolic pH fluorescence | response, % at 10 µM | S. cerevisiae | 350,000 compounds, 0.37% hits; in the data active means response mostly above about 7.3%, no sharp cut-off; inactive means mostly below about 5.4%; further: actives read high
The depositor's hits bear a star; i = inactive; ? = inconclusive; . = not tested or not shown; ! = not confirmed by another sample. This is a sample that favours compounds with a hit; in the whole collection about 3% have one here.

SMILES | HIF activator | T cruzi repl | CR mimetic SO | NRP1-CendR mod | AI-2 QS modul | V-ATPase pH
COCc1ccccc1Cn1cnc2c1c(=O)n(C)c(=O)n2C | 0 | -9 | 104 | 35* | 35 | 5
COc1cc2nc(N3CCNCC3)nc(N)c2cc1OC | 0 | 32 | 87 | 15 | 20 | -3
CC(O)CNc1nc2sc3c(c2c(=O)n1Cc1ccco1)CCCCC3 (stereo unspecified) | 1 | 3 | i | 12 | 21 | 0
CCN(CC)CCN1C(=O)Cn2c(C)c(C)c3cccc1c32 | 0 | 69*! | 95 | 1 | -4 | -2
Cc1nn(-c2ccccc2)c(N)c1Sc1ccc([N+](=O)[O-])cc1 | 0 | -13 | 95 | 44* | 8 | 4
CC1(C)CC(N2CCN(CCO)CC2)=CC(=S)N1 | -1 | -6 | 117 | 12 | 3 | 0
COC(=O)c1c(NC(=O)CN2CCC3(O)CCCCC3C2c2cc(OC)ccc2OC)sc(C)c1C (stereo unspecified) | -1 | 31 | 102 | 27* | 19 | 1
CCN1CCN(c2ccc(S(=O)(=O)N3CCCCC3)cc2NC(=O)COc2ccccc2)CC1 | 0 | 58* | 97 | 3 | 25 | -2
COCCNC(=O)C(OC(=O)c1ccco1)c1ccccc1Cl (stereo unspecified) | 0 | -4 | 103 | 8 | -2 | 3
COc1cccc(C(C[N+](=O)[O-])c2c(C)[nH]n(-c3ccccc3)c2=O)c1 (stereo unspecified) | 55* | -2 | 129 | 15 | ? | 6
O=C(NC(NC(=S)Nc1ccccc1Cl)C(Cl)(Cl)Cl)c1cccc(Cl)c1 (stereo unspecified) | 1 | 60* | 117 | -1 | 24 | -1
CCOC(=O)C1(CCOC)CCN(C/C=C/c2ccccc2OC)CC1 | 0 | -5 | 90 | -6 | 24 | -1
Cc1cc(N2C(=O)C(O)=C(C(=O)c3ccco3)C2c2cccc(Oc3ccccc3)c2)no1 (stereo unspecified) | 0 | -11 | 121 | -12 | 30 | 1
COc1ccc(CC(=O)OCC(=O)NC2CC2)cc1 | . | . | 104 | 24* | . | 0
O=C(CC1CCCC1)N1CCN(S(=O)(=O)c2ccccc2)CC1 | . | . | 104 | -1 | . | 668*
C/C(=N\NC(N)=S)C1C2C3CC4C5CC(C42)C1C53 (stereo unspecified) | 0 | 77* | 101 | 4 | -11 | -1
O=C(COc1ccc(S(=O)(=O)N2CCCC2)cc1)Nc1ccc2c(c1)OCCO2 | 1 | -11 | 105 | 36* | 39 | -2
CC(=O)NC(=S)Nc1cccc2c(C)cc(C)nc12 | 0 | -6 | 81 | 4 | 14 | -2
CCCCCC(=O)N/N=C/c1ccc([N+](=O)[O-])o1 | 0 | 76* | 107 | 0 | . | -1
O=C(NC(NC(=S)Nc1c(Cl)cc(Cl)cc1Cl)C(Cl)(Cl)Cl)OCc1ccccc1 (stereo unspecified) | 1 | 74* | 83 | -4 | 0 | 1
Cc1cccc(NC(=O)C2CCCN(S(=O)(=O)c3cccc4nsnc34)C2)c1 (stereo unspecified) | 0 | -14 | 130 | -44 | 7 | 1
O=C(c1cc(-c2ccccc2)nc2ccccc12)N1N=C(C(F)F)CC1(O)C(F)F (stereo unspecified) | 0 | 20 | 120 | 0 | 25 | -4
COc1cc2c(cc1OC)CN(C(=O)c1ccc([N+](=O)[O-])o1)CC2 | 0 | 50 | 87 | -3 | 25 | -1
CN1CCC(N2CCCC(C(=O)O)C2)CC1 (stereo unspecified) | 0 | -14 | 112 | -15 | -9 | -2
CCOC(=O)c1sc2ncnc(N3CCN(CC)CC3)c2c1C | 0 | 77* | 94 | 21 | 14 | -10
SMILES | HIF activator | T cruzi repl | CR mimetic SO | NRP1-CendR mod | AI-2 QS modul | V-ATPase pH
COc1ccc(-c2cc(C3CCN(CC(O)C(F)(F)F)CC3)[nH]n2)cc1 (stereo unspecified) | -1 | 1 | 95 | -1 | 1 | 1
OCCNc1nc(Nc2ccccc2)nc2ccccc12 | 0 | 41 | 107 | 1 | 18 | -27
c1ccc(Nc2cc(Nc3ccccc3)[nH]n2)cc1 | 0 | 24 | 102 | 2 | -88* | 4
COc1ccc(-c2cccc(C3CC=CC4C3C(=O)N(Cc3ccccc3)C4c3ccc4ccccc4c3)c2)cc1 (stereo unspecified) | 0 | 8 | 91 | 28* | 3 | 1
COc1cc(O)c(C(CC(=O)N2CCOCC2)c2ccc(N(C)C)cc2)c(OC)c1 (stereo unspecified) | 0 | -13 | . | 24* | 10 | -2
Cc1cccc(C)c1NC(=S)N/N=C/c1c(Cl)cccc1Cl | 0 | 9 | 112 | 6 | 18 | -2
CC1(C)C(CC(=O)O)CC1C(=O)O (stereo unspecified) | . | . | . | 24* | . | -3
C=C(C(=O)c1ccccc1)C(C)CC(=O)c1ccccc1 (stereo unspecified) | 0 | -76 | 107 | 10 | 13 | 0
Nc1ncn(CC(=O)c2ccccc2)n1 | 0 | -27 | 106 | 11 | 20 | 1
Cc1cccc2sc(NC(=O)CN3C(=O)C4CC=CCC4C3=O)nc12 (stereo unspecified) | 0 | -8 | 103 | 32* | -26 | -2
Cc1nc(C)c(C(=O)N/N=C/c2cc(Br)ccc2O)s1 | 29* | 23 | 113 | -29 | 36 | -1
COc1cccc(C(=O)NC2CCN(C(=O)N3c4ccccc4Sc4ccccc43)CC2)c1 | 0 | 70* | 89 | -5 | 0 | -1
COc1ccc(-c2nnc(NC(=O)c3ccc(S(=O)(=O)N4CCc5ccccc5C4)cc3)o2)cc1 | -19 | 73* | 131 | -22 | 31 | -1
COc1cc(CNC(C)(C)CO)cc(Br)c1OCc1ccc(Cl)cc1Cl | -1 | 50 | 113 | 6 | 7 | -1
O=C(CNCCc1ccc(Cl)cc1)Nc1ccc(C(=O)N2CCCCC2)cc1 | 0 | 62* | 109 | 6 | 8 | 8
CC(=NNS(=O)(=O)c1ccc(C)cc1)c1ccncc1 | . | . | . | 9 | . | 0
COC(=O)NC(=S)Nc1ccc(Oc2ccc(Cl)cc2)c(Cl)c1 | 0 | 74* | 99 | -1 | 9 | 1
CCc1ccc(C2NC(=S)NC3=C2C(=O)N(c2ccccc2OC)C(c2ccc(CC)cc2)N3)cc1 (stereo unspecified) | -1 | 13 | 99 | -2 | 23 | 1
CN1CCN(C(=O)CCCN2C(=O)/C(=C/c3cccc(Br)c3)SC2=S)CC1 | -12 | 66* | . | 0 | 8 | 7
Cc1ccc2c(c1)C(=O)C(=O)N2CC(=O)OC(C)C | 0 | -23 | 90 | 27* | 8 | 3
CCCNC(=O)C(=O)NCc1ccccn1 | 0 | -3 | 108 | 6 | 18 | 3
Nc1nonc1C(=O)N/N=C/c1cc(Br)ccc1O | 22* | 1 | 99 | . | -89* | 2
O=C(Nc1nc2c(s1)CCCC2)c1ccc(S(=O)(=O)N2CCCc3ccccc32)cc1 | 0 | 60* | 117 | -5 | 12 | -6

Screening results (PubChem)
